Only some compounds are listed: those with a hit (about 1.9% of all), similar ones and a draw of the others.
Tb MetRS inh: T. brucei MetRS inhibitors, primary screen, biochemical, luminescence; inhibition, % at 11.9 µM; purified T. brucei MetRS, ATP depletion, Kinase-Glo luminescence; hit rate 0.4% among 360,000;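 active = inhibition above a per-plate cutoff of the control wells' mean inhibition plus 3 SD, cut at about 5.5% in these data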;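 note: 0% = DMSO wells median and 100% = median of wells with control inhibitor compound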
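Material: parasite MetRS enzyme / Replication: singlicate, one well per compound / Signal: luminescence of leftover ATP / Schedule: 2 h aminoacylation at 25 °C after 15 min preincubation / Medium: HEPES-MgCl2-KCl buffer plus DTT, spermine, BSA, pyrophosphatase / Doses: 11.9 µM single point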
HGIII-sPLA2 inh: human group III sPLA2 inhibitors, primary screen, biochemical, QFRET, BODIPY PC-A2 liposome substrate; Group 3 secretory phospholipase A2 (Homo sapiens), Q9NZ20; QFRET BODIPY PC-A2 liposome hydrolysis, fluorescence; inhibition, % at 12.2 µM; hit rate 0.56% among 370,000; AID 743126, 2013;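 active = inhibition above mean plus 3 SD of compounds lying within the high and low control bounds, cut at about 19% in these data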;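 note: 0% = median of test compound wells and 100% = no enzyme DMSO wells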
PLC-beta3 inh: human PLC-beta3 inhibitors, primary screen, biochemical, fluorescence | Purified PLC-beta3, fluorogenic substrate | inhibition, % at 12.2 µM | hit rate 0.18% among 370,000 | AID 720704, 2013 | 1-phosphatidylinositol 4,5-bisphosphate phosphodiesterase beta-3 (Homo sapiens), Q01970;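 note: 0% = median of compound wells on plate and 100% = full blocker control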
PLC-gamma1 inh: PLC-gamma1 enzyme inhibitors, primary screen, biochemical, fluorescence, purified enzyme. 1-phosphatidylinositol 4,5-bisphosphate phosphodiesterase gamma-1 (Homo sapiens), P19174. hit rate 0.84% among 370,000. AID 720700, 2013. fluorogenic substrate. inhibition, % at 12.2 µM; in the data active = inhibition above about 9.5%
Target sequence (P19174 whole entry, looked up): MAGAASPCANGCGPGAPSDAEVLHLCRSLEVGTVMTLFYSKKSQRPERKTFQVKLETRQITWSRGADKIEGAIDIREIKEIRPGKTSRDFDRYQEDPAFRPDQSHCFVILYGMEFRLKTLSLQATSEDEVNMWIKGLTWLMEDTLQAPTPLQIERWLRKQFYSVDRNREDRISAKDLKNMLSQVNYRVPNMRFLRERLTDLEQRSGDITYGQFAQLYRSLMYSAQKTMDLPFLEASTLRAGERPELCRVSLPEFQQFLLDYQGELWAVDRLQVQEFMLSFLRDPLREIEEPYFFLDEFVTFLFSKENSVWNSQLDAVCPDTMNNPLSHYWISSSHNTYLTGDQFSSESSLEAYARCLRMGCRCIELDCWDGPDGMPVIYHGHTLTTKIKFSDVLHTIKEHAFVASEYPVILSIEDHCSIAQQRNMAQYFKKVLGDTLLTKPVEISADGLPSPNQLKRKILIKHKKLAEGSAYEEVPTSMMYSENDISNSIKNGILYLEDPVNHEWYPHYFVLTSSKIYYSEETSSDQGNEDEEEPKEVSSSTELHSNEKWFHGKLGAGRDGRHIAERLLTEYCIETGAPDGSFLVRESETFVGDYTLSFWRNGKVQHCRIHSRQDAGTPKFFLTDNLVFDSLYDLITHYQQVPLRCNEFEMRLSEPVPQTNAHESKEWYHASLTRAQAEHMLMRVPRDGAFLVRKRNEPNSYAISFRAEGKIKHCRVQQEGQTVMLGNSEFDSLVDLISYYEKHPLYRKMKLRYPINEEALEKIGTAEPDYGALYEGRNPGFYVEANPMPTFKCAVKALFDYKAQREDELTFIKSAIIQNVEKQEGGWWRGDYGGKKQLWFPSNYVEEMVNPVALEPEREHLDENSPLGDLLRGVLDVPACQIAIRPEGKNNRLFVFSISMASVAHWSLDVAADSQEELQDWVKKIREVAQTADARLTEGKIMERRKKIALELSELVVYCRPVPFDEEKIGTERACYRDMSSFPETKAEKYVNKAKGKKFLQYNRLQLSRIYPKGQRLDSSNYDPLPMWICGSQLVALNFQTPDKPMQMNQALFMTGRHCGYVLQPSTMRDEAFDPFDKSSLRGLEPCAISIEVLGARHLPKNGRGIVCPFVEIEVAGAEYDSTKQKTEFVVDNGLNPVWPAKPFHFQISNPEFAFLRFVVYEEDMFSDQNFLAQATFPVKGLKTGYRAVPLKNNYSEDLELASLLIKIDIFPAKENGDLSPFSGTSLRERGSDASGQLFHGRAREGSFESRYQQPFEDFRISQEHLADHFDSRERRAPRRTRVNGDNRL
TbMetRS confirm: T. brucei MetRS inhibitors, confirmation, biochemical, luminescence. shares compounds with Tb MetRS inh. T. brucei MetRS enzyme, luminescence (ATP depletion). inhibition, % at 11.9 µM. hit rate 93% among 1,400; in the data active = inhibition above about 7%
Jurkat tox: Jurkat T cell cytotoxicity, cytotoxicity control for T. brucei MetRS inhibitor project, luminescence, high throughput | Jurkat cells viability, ATP luminescence | inhibition, % at 8.3 µM | shares compounds with Tb MetRS inh | AID 624413, 2012 | hit rate 12% among 1,400; in the data active = inhibition above about 15%;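 note: 0% = vehicle and 100% = reference inhibitor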
TbMetRS FP orth: T. brucei MetRS inhibitors, orthogonal assay for T. brucei MetRS inhibitor project, biochemical, fluorescence polarization. shares compounds with Tb MetRS inh. hit rate 44% among 1,400. purified T. brucei MetRS. AID 651607, 2012. inhibition, % at 11.9 µM; in the data active = inhibition above about 17%;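 note: 0% = vehicle wells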
PLCg1 ctr: PLC-gamma1 enzyme inhibitors, counter-screen for PLC-beta3 inhibitor project, biochemical, fluorescence; hit rate 3.1% among 3,300; inhibition, % at 12.3 µM; purified PLC-gamma1, fluorogenic substrate; shares compounds with PLC-gamma1 inh; AID 743258, 2014; in the data active = inhibition above about 9.5%
PLCbeta3 conf: PLC-beta3 inhibitor confirmation, biochemical, fluorescence, purified enzyme. shares compounds with PLC-gamma1 inh. fluorogenic substrate fluorescence. inhibition, % at 12.3 µM. hit rate 1% among 3,300. AID 743261, 2014
hGIII sPLA2 conf: human group III sPLA2 inhibitors, confirmation, biochemical, QFRET, triplicate. shares compounds with HGIII-sPLA2 inh. recombinant hGIII-sPLA2, BODIPY PC-A2 QFRET fluorescence. inhibition, % at 12.2 µM. hit rate 34% among 2,000;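 active = mean inhibition across triplicates above the hit cutoff set in the earlier primary screen, cut at about 19% in these data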;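 note: 0% = enzyme with DMSO and 100% = DMSO wells lacking enzyme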
BODIPY interf: 535nm fluorescence optical interference, confirmation, artefact control for HGIII-sPLA2 inhibitor project, biochemical, QFRET; shares compounds with HGIII-sPLA2 inh; BODIPY FL product fluorescence interference; inhibition, % at 12.2 µM; hit rate 8.5% among 2,000;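 active = average inhibition above the solvent-only control mean plus 3 SD, cut at about 6% in these data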;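 note: 0% = DMSO with substrate plus product and 100% = DMSO with substrate alone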
* = called active by the depositor; . = no result given. Cut-off read from the data, not from the text of the source, unless noted: active = inhibition above about 11%; inactive = the rest.

SMILES	Tb MetRS inh	HGIII-sPLA2 inh	PLC-beta3 inh	PLC-gamma1 inh	PLCg1 ctr	PLCbeta3 conf	others
Cc1ccc(S(=O)(=O)c2ccc(Cl)cc2)cc1S(=O)(=O)NC(C)C(=O)O (stereo not given)	-0.8	15.2	-1.9	10.2*	-5.6	-3.3
Cc1nn(-c2ccccc2)c(Cl)c1C(=O)NCCCCNC(=O)c1c(C)nn(-c2ccccc2)c1Cl	-1.7	-15.4	13.8*	12.4*	6.4	-18.8
CNC(=S)N/N=C(\C)c1ccc2c(c1)OCO2	-0.3	6.5	-5.9	-0.1	.	.
CCN(Cc1ccccc1)C(=O)Cn1cc2c(n1)CCCC2	1.5	4.4	6.4	10.1*	-5.7	-1.5
CC1=C2NC(N)=[N+](Cc3ccc4c(c3)OCO4)CC2NOC1 (stereo not given)	.	0.5	-6.3	-4.0	.	.
COc1ccc(C2c3ccccc3NC3C2C(=O)N(Cc2ccc(OC)cc2OC)[C@H]3Cc2ccccc2)cc1 (stereo not given in full)	.	5.1	-6.9	-0.8	.	.
O=C(Nc1cccc(NC(=O)C2CCCO2)c1)C1CCCO1 (stereo not given)	-0.7	0.8	-7.3	-3.2	.	.
C=CCN1C(=O)/C(=C2/Sc3ccc(OC)cc3N2C)SC1=NCc1ccccc1	-0.4	-2.4	-3.7	3.6	.	.
Cc1ccc(N2C(=O)CC(Cn3nc(C)cc3C)C2=O)cc1 (stereo not given)	-1.5	0.1	-0.8	10.7*	7.4	0.9
NC(N)=NS(=O)(=O)c1ccc(NC(=S)NC(=O)/C=C/c2cccs2)cc1	0.0	7.2	-1.9	13.1*	-0.8	-1.7
CN(C)CCCN1CC(=O)N2CCc3ccc(Br)cc3C2CC1=O (stereo not given)	.	-1.1	5.3	2.0	.	.
S=C(NCc1ccc2c(c1)OCO2)NCc1ccc2c(c1)OCO2	0.0	7.8	-0.4	-3.5	.	.
CCC(C(=O)OCC(=O)Nc1cc(Cl)cc(Cl)c1)c1ccccc1 (stereo not given)	1.0	-26.1	11.1*	7.7	-0.3	1.3
Cc1ccc(C(=O)Cn2c(C(=O)OCCO)cc3ccccc32)cc1	0.1	-21.5	-2.0	10.7*	-8.9	-6.2
S=C(Nc1ccccc1)Nc1nc2ccccc2n1CCOc1ccccc1	18.2*	21.3*	-14.6	-12.7	.	.	TbMetRS confirm=4.9;Jurkat tox=-0.3;TbMetRS FP orth=3.0;hGIII sPLA2 conf=25.4*;BODIPY interf=0.2
O=C(CNC(=O)c1ccc(Cl)cc1Cl)OCc1ccccc1	0.1	10.0	0.8	3.5	.	.
COc1cc(CNC(=O)Nc2nc(C(N)CCc3ccccc3)cs2)cc(OC)c1OC (stereo not given)	0.1	5.8	-1.6	6.4	.	.
O=C(c1ccc(Cl)cc1)N1CCN(c2ccc([N+](=O)[O-])c(NCc3cccnc3)c2)CC1	-1.2	-22.6	3.1	1.4	.	.
Cc1ccc(C(=O)NCCCN2CCOCC2)cc1S(=O)(=O)N1CCOCC1	-0.4	-0.2	-1.1	10.2*	-6.9	-2.4
O=C(Cn1c(-c2cncs2)nc2ccccc21)N1CCCCC1	.	5.7	-2.3	0.9	.	.
Cc1cc(-c2nnc(SCc3ccccn3)o2)no1	-0.3	10.6	11.3*	13.7*	-4.3	-0.8
COc1ccc(/C=N/NC(=O)c2cc(O)c(O)c(O)c2)cc1Cn1cc([N+](=O)[O-])cn1	5.6*	20.6*	-3.0	4.0	.	.	TbMetRS confirm=13.1*;Jurkat tox=1.8;TbMetRS FP orth=8.6;hGIII sPLA2 conf=27.0*;BODIPY interf=-9.5
Cc1occc1C(=O)N/N=C/c1ccc(OCc2ccccc2)cc1	-0.9	5.1	-1.1	15.1*	-2.8	-0.4
COc1ccc(C=Nn2c(-c3ccccc3F)n[nH]c2=S)cc1OCc1ccccc1	.	-2.4	3.1	2.3	.	.
O=C(c1cccc([N+](=O)[O-])c1)N1CCN(c2ccc(Cl)cc2)CC1	1.0	7.6	2.0	11.2*	2.1	-1.2
SMILES	Tb MetRS inh	HGIII-sPLA2 inh	PLC-beta3 inh	PLC-gamma1 inh	PLCg1 ctr	PLCbeta3 conf	others
CCCOc1ccc(Oc2cc(C)nc(SC)n2)nn1	0.2	9.1	13.2*	6.5	-8.2	-1.8
CCOC(=O)C1(CCc2ccccc2)CCN(Cc2ccccn2)CC1	0.6	-0.8	0.9	9.9*	-6.8	-0.8
Cc1ccc(S(=O)(=O)N2C3CCCCC3O[C@H]2CC(=O)c2ccc(F)cc2)cc1 (stereo not given in full)	-0.9	-2.1	-1.0	11.0*	-6.0	-4.1
CNC(=O)c1c(C)[nH]c(=S)c(C#N)c1-c1ccco1	-1.2	0.1	-153.3	-102.3	.	.
O=c1c2ccc(Cl)cc2[nH]c(=S)n1CCCN1CCOCC1	-0.3	3.2	12.2*	2.9	-5.3	-3.1
Cc1ccc(NS(=O)(=O)c2c(C)nc3sccn3c2=O)cc1	-0.5	6.7	8.6	5.4	.	.
CC(C)NC(=O)C1(C)CCN1C/C=C/c1ccccc1 (stereo not given)	-0.1	2.7	7.3	12.4*	-7.8	-5.9
Cc1ccc(C)c(NC(=O)Cn2nnc(-c3ccncc3)n2)c1	.	12.9	1.4	0.5	.	.
CCc1nc2c(OCCC3CCCCC3)cccn2c1N(C)C(=O)c1ccc(C)cc1	-0.5	17.9	2.9	10.2*	3.8	3.0
COC(=O)[C@]12C[C@H](CC(=O)N3CCOCC3)C(=O)N(Cc3ccccc3)C1=C[C@H](C(C)C)O[C@@H]2C1CC1	.	0.2	4.8	1.5	.	.
O=C(c1ccccc1)N1CCN(c2ccc([N+](=O)[O-])c(NCc3cccnc3)c2)CC1	0.9	-1.1	0.0	9.7*	-1.1	-0.3

Source: PubChem (The Scripps Research Institute Molecular Screening Center)
